This is a sample that favours compounds with a hit; in the whole collection about 2% have one here.
Rpn11 block = blocks the human proteasome subunit Rpn11. AID 588493. hit rate 0.59% among 360,000. human 26S proteasome, Ub4-pepOG fluorescence polarization; 20S core pre-blocked with epoxomicin. inhibition, % at 20 µM;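 active means inhibition at 20 µM, scaled to each plate's controls, above about 33%, limit read from the data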
TPT1 inhibitor = C. albicans TPT1 enzyme inhibition. inhibition, % at 5 µM. recombinant caTPT1, FP RNA substrate dephosphorylation. hit rate 0.81% among 300,000;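 active means inhibition above the mean of all tested compounds plus 3 SD, set per screening campaign, cut at about 24% in these data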;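 further: plate controls were DMSO alone for no effect and ferristatin control at 100 nM for full effect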
HNF4A DNA FP = change in binding of human HNF4 alpha to DNA; P41235; HNF4a-FITC DNA binding, fluorescence polarization, 1 h; activity change, % at 10 µM; hit rate 0.3% among 360,000; in the data active means activity change above about 30%, passing the limit was not always enough
Target sequence (P41235 whole entry, looked up): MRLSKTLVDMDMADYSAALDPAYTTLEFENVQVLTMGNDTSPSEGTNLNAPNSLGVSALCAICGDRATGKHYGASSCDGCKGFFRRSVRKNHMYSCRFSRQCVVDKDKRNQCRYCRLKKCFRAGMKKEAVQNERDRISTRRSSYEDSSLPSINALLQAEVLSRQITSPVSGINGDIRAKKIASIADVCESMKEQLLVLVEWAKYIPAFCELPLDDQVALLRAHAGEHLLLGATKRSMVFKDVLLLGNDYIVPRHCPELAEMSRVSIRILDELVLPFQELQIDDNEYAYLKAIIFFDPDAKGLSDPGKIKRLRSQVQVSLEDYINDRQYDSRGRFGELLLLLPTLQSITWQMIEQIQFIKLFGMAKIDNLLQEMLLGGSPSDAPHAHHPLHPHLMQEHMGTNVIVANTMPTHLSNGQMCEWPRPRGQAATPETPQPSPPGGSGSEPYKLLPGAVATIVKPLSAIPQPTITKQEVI
SENP1 FRET inh = blocks the human SENP1 SUMO protease catalytic domain; Q9P0U3; recombinant SENP1 catalytic domain, CyPet-SUMO1-YPet FRET cleavage; inhibition, % at 10 µM; hit rate 0.21% among 360,000; AID 624204;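 active means inhibition at least 30% at 10 µM, raw YFP signal under a set limit, fluorescence ratio 0.5 to 1.5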;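 further: 0% = enzyme with DMSO and 100% = no enzyme wells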
Target sequence (Q9P0U3 419-644 limits assumed): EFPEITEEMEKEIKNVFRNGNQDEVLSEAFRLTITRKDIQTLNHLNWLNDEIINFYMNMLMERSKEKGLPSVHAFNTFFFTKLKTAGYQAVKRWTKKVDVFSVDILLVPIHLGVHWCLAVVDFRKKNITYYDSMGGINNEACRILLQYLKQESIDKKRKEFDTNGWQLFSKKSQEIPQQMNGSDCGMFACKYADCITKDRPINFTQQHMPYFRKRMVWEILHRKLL
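Material – human SENP1 catalytic domain · Input – SENP1 enzyme, 20 pM final · Compound dosing – single concentration of 10 µM compound, 0.5% DMSO final · Timing – enzyme reaction for 50 min at room temperature, dark · Measured by – FRET fluorescence in CFP and YFP emission channels · Control set – no-enzyme wells low, DMSO-plus-enzyme wells high control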
ATG4B inh = inhibitors of human ATG4B cysteine protease; hit rate 0.51% among 340,000; Q9Y4P1; ATG4B cleavage of LC3-PLA2, NBD-HPC fluorescence, 1 h; inhibition, % at 8.33 µM; in the data active means inhibition above about 40%
CSN inh = blocks human CSN-mediated cullin deneddylation; Q92905; Purified CSN, SCF-Nedd8-OG deneddylation, fluorescence polarization; inhibition, % at 12.5 µM; hit rate 0.38% among 360,000; AID 651999;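 active means pattern-corrected inhibition above about 35%, with an unprinted fluorescence ratio check between 0.5 and 1.5, limit read from the data, passing the limit was not always enough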;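 further: 0% = enzyme with substrate and 100% = substrate without enzyme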
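Material: human Csn5 produced in HEK293T cells; Input: enzyme 0.24 nM; Reagent: SCFSkp2-Nedd8OG substrate at 10 nM final; Dosing: 12.5 µM compound; Incubation: 90 min reaction at room temperature; Detection: fluorescence polarization of the substrate; Evaluation: % inhibition of substrate cleavage by Csn5; Control set: substrate-only high control, full reaction low control.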
ATG4B conf = confirmation of human ATG4B inhibitors. shares compounds with ATG4B inh. ATG4B protease fluorescent substrate cleavage assay. inhibition, % at 8.33 µM. hit rate 92% among 320; in the data active means inhibition above about 39%
PLA2 ctr = counter-screen for ATG4B inhibitors: human phospholipase A2; shares compounds with ATG4B inh; purified PLA2, NBD-C6-HPC fluorescence, 45 min; inhibition, % at 8.33 µM; hit rate 66% among 1,600; in the data active means inhibition above about 50%
An asterisk follows results filed as active; x = no result given.

SMILES | Rpn11 block | TPT1 inhibitor | HNF4A DNA FP | SENP1 FRET inh | ATG4B inh | CSN inh | PLA2 ctr | others
CC(C)Cn1c(SC(C)C(=O)Nc2ccc3c(c2)OCCO3)nc2ccccc2c1=O (stereo not given) | 3.7 | x | -3.1 | 1.1 | 49.4* | 5.0 | 55.1*
N=C1SC(c2ccccc2)C(=O)N1c1ncc(Cc2ccccc2)s1 (stereo not given) | 10.3 | -0.1 | -1.9 | -0.3 | 55.5* | -13.4 | 23.6
S=C(Nc1ccc(Cl)c(Cl)c1)NC1CCCCC1 | 0.4 | -1.4 | 1.6 | 1.7 | 48.0* | 1.6 | 40.0
N#Cc1cc(Oc2ccccc2)c(-n2nnc3ccccc32)cc1C#N | -5.7 | 0.8 | 4.5 | -1.0 | -9.6 | 0.7 | x
C=CCn1c(SCc2nc3scc(-c4ccccc4)c3c(=O)[nH]2)nnc1-c1ccccc1F | 23.8 | 9.9 | 5.9 | 11.7 | 46.2* | 9.0 | 41.5 | ATG4B conf=62.4*
Cc1ccc(Oc2cc(NC(=O)CCCn3nc([N+](=O)[O-])c(Cl)c3C)cc([N+](=O)[O-])c2)cc1 | 1.8 | -3.8 | -2.0 | -0.7 | 88.7* | -1.9 | 91.5*
Cc1c(C(=O)Nc2ccccc2[N+](=O)[O-])csc1-c1ccccc1 | -5.3 | -0.9 | 3.0 | 3.9 | 59.2* | -5.6 | 47.9
COc1ccc(C2=CC3=C(Br)C(=O)C(C)(OC(=O)C4CCCC4)C(=O)C3=CO2)cc1 (stereo not given) | 11.6 | 2.9 | -1.6 | -25.7 | 65.3* | 12.4 | 81.3*
O=C(COc1cccc(Br)c1)N/N=C/c1ccc2c(c1)OCCO2 | -2.0 | x | 0.9 | 4.6 | x | 2.1 | x
CN(C(=S)NC(=O)c1ccc(Cl)cc1)C1CCCCC1 | -1.6 | -0.5 | 0.1 | 2.1 | 5.3 | -1.9 | x
O=C(c1cc(COc2c(F)cccc2F)on1)N1CC[C@@H]2CCCC[C@H]2C1 | 1.2 | x | 2.6 | 1.2 | x | 4.4 | x
Cc1cccc(NC2=C/C(=N/S(=O)(=O)c3cccs3)c3ccccc3C2=O)c1 | 0.3 | 0.6 | -2.5 | 4.0 | 28.0 | 0.9 | x
Cc1cc(Cl)ccc1Oc1ccc(C(N)=O)cc1[N+](=O)[O-] | 0.2 | -2.1 | -1.5 | 0.0 | 52.8* | -7.2 | 24.4
Cc1oc(-c2ccccc2F)nc1CS(=O)(=O)CC(=O)NCc1ccccc1Cl | -2.1 | -1.8 | -0.1 | 2.2 | 48.8* | 2.9 | 67.1*
O=C1CCCC2=C1C(c1ccc(O)c(O)c1)Nc1ccc3ccccc3c12 (stereo not given) | -6.2 | -1.5 | 4.7 | -5.0 | -12.6 | -3.5 | x
C[C@H]1c2cccc(O)c2C(O)=C2C(=O)[C@]3(O)C(O)=C(C(N)=O)C(=O)[C@@H](N(C)C)[C@@H]3[C@@H](O)[C@@H]21 | -9.1 | -1.8 | -2.3 | 7.8 | 40.1* | -4.1 | 1.2 | ATG4B conf=65.7*
Cc1cccc(N=Cc2cc(Br)cc(Cl)c2O)c1 | 3.7 | 5.5 | -2.8 | -24.0 | 40.2* | -0.5 | 30.7 | ATG4B conf=63.0*
CCOC(=O)N1CCN(C(=O)c2ccc(CS(=O)Cc3ccccc3Cl)o2)CC1 (stereo not given) | -3.8 | -0.6 | -3.4 | 1.9 | -7.8 | 4.3 | x
CCN(CC(=O)Nc1c(F)cccc1F)C(=O)CCCc1cccs1 | 2.4 | x | 0.6 | -0.3 | 6.4 | -6.1 | x
COc1ccccc1C1=CN(Cc2ccccc2)CCC1=O | -4.5 | x | 2.0 | 1.4 | 5.8 | 3.6 | x
COc1ccc(S(=O)(=O)N2CCCCC2)cc1NC(=S)Nc1cccc(Cl)c1C | 5.5 | 3.1 | 3.4 | 1.3 | 71.4* | 6.5 | 73.0*
Cc1ccc(NC(=S)NC2CCSc3ccccc32)cc1C (stereo not given) | -10.9 | -1.0 | 4.4 | 1.7 | 41.0* | 3.4 | 53.2*
Cc1nc2ccc(NS(=O)(=O)c3ccc(F)cc3)cc2s1 | 4.8 | -4.6 | -0.6 | -0.8 | -0.8 | 1.9 | x
CCCCN(C(=O)c1cccc(S(=O)(=O)N(CC)c2ccccc2)c1)c1c(N)n(CC(C)C)c(=O)[nH]c1=O | -0.3 | x | -1.7 | -0.3 | -50.5 | 1.5 | x
COCCN1C(=O)CSCC1(C)C(=O)Nc1ccc2c(c1)OCCO2 (stereo not given) | x | x | -0.6 | 4.5 | x | -0.9 | x
SMILES | Rpn11 block | TPT1 inhibitor | HNF4A DNA FP | SENP1 FRET inh | ATG4B inh | CSN inh | PLA2 ctr | others
Cc1ccc(C)c(S(=O)(=O)N2CCN(c3nc(CN4CCOCC4)nc4sc(C)c(C)c34)CC2)c1 | 5.9 | x | 0.8 | -0.7 | 52.2* | 1.9 | 69.5*
Cc1ccc(-c2nnc(Nc3ccc(CC(N)=O)cc3)c3ccccc23)cc1S(N)(=O)=O | -11.2 | -1.7 | -2.0 | 0.9 | 88.0* | 6.3 | 88.6*
COc1cc(OC)cc(-c2nc3ccccc3c(=O)n2OC(=O)c2ccc(C)c(C)c2)c1 | -9.9 | 0.5 | -1.0 | 3.4 | 56.5* | 5.0 | 23.1 | ATG4B conf=51.0*
C[C@H]1CN([C@@H](C)CO)C(=O)c2cc(NC(=O)NC3CCCCC3)ccc2O[C@H]1CN(C)C(=O)Nc1ccc(C(F)(F)F)cc1 | 10.6 | x | 0.6 | 1.7 | 61.6* | 0.9 | 73.7*
COc1ccc(NC(=O)CC2(CC(=O)O)CCCC2)cc1 | 3.3 | -0.7 | -0.7 | 0.8 | 5.7 | -1.8 | x
COc1cccc(-c2ccc3ncnc(NCc4cccc(C)c4)c3c2)c1 | -8.3 | x | -1.0 | 1.5 | 40.1* | 1.8 | 49.8
Cc1cccc(NC(=S)NC2CC3CCCC(C2)N3Cc2cccs2)c1C (stereo not given) | 2.2 | 2.7 | -0.9 | 0.4 | 48.9* | 0.2 | 58.8*
O=C1ON=C(c2ccccc2)/C1=C/c1ccc(-c2ccccc2[N+](=O)[O-])o1 | -1.7 | -0.8 | -5.3 | 1.5 | 69.4* | 6.0 | 51.3*
Cc1nc(NC(=O)c2ccccc2)sc1C1(C)CC(c2ccccc2F)=NO1 (stereo not given) | 5.4 | 2.3 | -0.3 | 2.4 | 44.5* | 4.5 | 63.5*
Cc1ccc2occ(/C=N/NC(=O)c3ccccc3Br)c(=O)c2c1 | -0.3 | -1.1 | -0.1 | -1.4 | 28.4 | 3.6 | x
CC(=O)c1cccc(NC(=O)NC2CCCc3ccccc32)c1 (stereo not given) | -0.3 | 1.2 | -3.1 | -0.1 | 52.6* | 6.1 | 66.9*
C=CCn1c(-c2oc3nc(-c4ccccc4)cc(-c4ccccc4)c3c2N)n[nH]c1=S | 11.9 | -1.5 | 15.0 | -3.9 | 42.1* | -4.8 | 35.1 | ATG4B conf=69.5*
COc1cc(/C=N/n2c(-c3ccc4c(c3)NC(=O)CO4)csc2=Nc2cccc(C)c2)ccc1O | -0.7 | -0.6 | 5.1 | -34.2 | -9.7 | 3.6 | x
O=C(CSc1nnc(-c2cc3ccccc3cc2O)n1Cc1ccco1)N1CCc2ccccc2C1 | 9.0 | 3.0 | 1.2 | -9.5 | 41.3* | -0.9 | 54.3*
O=S(=O)(c1ccccc1)N1N=C(c2ccccc2)CC1c1ccco1 (stereo not given) | x | 4.3 | x | x | x | x | x
Cc1ccc(C)c(NC(=O)CSc2nnc(NC(=O)C3CC3)s2)c1 | 6.2 | -6.5 | 4.1 | 2.2 | 8.8 | 0.8 | x

Source: PubChem BioAssay
